# Results as given in ChEMBL document CHEMBL3853298, “Total synthesis and in vitro bioevaluation of clavaminols A, C, H & deacetyl clavaminol H as potential chemotherapeutic and antibiofilm agents” (Eur J Med Chem, 2016).
# Columns and labels:
# [1] = tested on: Candida albicans; test: Antifungal activity against Candida albicans MTCC 7315 after 24 hrs by well diffusion method; assay type: functional; conditions: MTCC 7315, 24 h
# How it was run: (§1)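 Candida/Issatchenkia lawns (0.1 mL suspension) on Mueller-Hinton agar; 6.0 mm bored wells receive compound across a 250 to 0.48 per-well dose range, methanol as negative control. Plates kept 24 h at 30 °C. MIC is the lowest concentration producing a visible inhibition zone. Duplicate runs, mean values.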
# [2] = tested on: Candida albicans; test: Fungicidal activity against Candida albicans MTCC 7315 after 24 hrs; assay type: functional; conditions: MTCC 7315, 24 h
# How it was run: (§2)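 Candida grown overnight in Mueller Hinton broth. Compound serially diluted in the same broth from 150 to 0 and inoculated to a final 1.5 × 10^8 CFU/mL (0.5 McFarland), then 24 h at 37 °C. Tube contents plated onto Mueller Hinton agar for 24 h at 37 °C. MFC is the lowest concentration killing the yeast. Duplicates.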
# [3] = tested on: Pichia sporocuriosa; test: Antifungal activity against Issatchenkia hanoiensis MTCC 4755 after 24 hrs by well diffusion method; assay type: functional; conditions: MTCC 4755, 24 h; how it was run: as §1
# [4] = tested on: Candida albicans; test: Antifungal activity against Candida albicans MTCC 3958 after 24 hrs by well diffusion method; assay type: functional; conditions: MTCC 3958, 24 h; how it was run: as §1
# [5] = tested on: Pseudomonas aeruginosa; test: Antibacterial activity against Pseudomonas aeruginosa MTCC 2453 after 24 hrs by well diffusion method; assay type: functional; conditions: MTCC 2453, 24 h
# How it was run: (§3)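 Bacteria spread (0.1 mL suspension) on Mueller-Hinton agar; 6.0 mm wells loaded with compound over a 250 to 0.48 per-well dose range, methanol as negative control. Incubated 24 h at 37 °C. MIC taken as the lowest concentration still giving an inhibition zone. Duplicates, mean reported.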
# [6] = tested on: Staphylococcus aureus; test: Antibacterial activity against Staphylococcus aureus MTCC 96 after 24 hrs by well diffusion method; assay type: functional; conditions: MTCC 96, 24 h; how it was run: as §3
# [7] = tested on: Raoultella planticola; test: Bactericidal activity against Klebsiella planticola MTCC 530 after 24 hrs; assay type: functional; conditions: MTCC 530, 24 h
# How it was run: (§4)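 Broth macrodilution in Mueller Hinton broth, compound serially diluted from 150 down to 0. Overnight bacterial culture added to a final 1.5 × 10^8 CFU/mL (0.5 McFarland), 24 h at 37 °C. Suspension then subcultured onto Mueller Hinton agar for 24 h at 37 °C. MBC is the lowest concentration killing the strain. Duplicates.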
# [8] = tested on: Bacillus subtilis; test: Antibacterial activity against Bacillus subtilis MTCC 121 after 24 hrs by well diffusion method; assay type: functional; conditions: MTCC 121, 24 h; how it was run: as §3
# [9] = tested on: [Candida] aaseri; test: Fungicidal activity against Candida aaseri MTCC 1962 after 24 hrs; assay type: functional; conditions: Yamadazyma aaseri, MTCC 1962, 24 h; how it was run: as §2
# [10] = Antifungal activity against Candida krusei MTCC 3020 after 24 hrs by well diffusion method; assay type: functional; conditions: Pichia kudriavzevii; how it was run: as §1
# [11] = tested on: Candida albicans; test: Antifungal activity against Candida albicans MTCC 183 after 24 hrs by well diffusion method; assay type: functional; conditions: MTCC 183, 24 h; how it was run: as §1
# [12] = tested on: Candida albicans; test: Antifungal activity against Candida albicans MTCC 3017 after 24 hrs by well diffusion method; assay type: functional; conditions: MTCC 3017, 24 h; how it was run: as §1
# [13] = Cytotoxicity against human DU145 cells assessed as cell growth inhibition by MTT assay; assay type: functional, cell-based; conditions: DU-145
# [14] = tested on: Candida albicans; test: Antifungal activity against Candida albicans MTCC 4748 after 24 hrs by well diffusion method; assay type: functional; conditions: MTCC 4748, 24 h; how it was run: as §1
# [15] = tested on: Raoultella planticola; test: Antibiofilm activity against Klebsiella planticola MTCC 530 incubated for 24 hrs under static condition by crystal violet staining-based assay; assay type: functional
# How it was run: (§5)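 Strains grown overnight in tryptone soy broth with 0.5% glucose. Compound (250 to 0) mixed with inoculum at 5 × 10^5 CFU/mL in polystyrene microtiter plates. Non-adherent cells washed off with PBS; wells stained with 0.1% crystal violet, dye solubilised in 95% ethanol, absorbance read at 540 nm. IC50 for 50% biofilm inhibition taken from dose-response curves. Triplicates, mean ± S.D.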
# [16] = tested on: Pichia kudriavzevii; test: Fungicidal activity against Candida krusei MTCC 3020 after 24 hrs; assay type: functional; conditions: MTCC 3020, 24 h
# How it was run: (§6)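 Broth dilution in Mueller Hinton broth with serial compound concentrations from […]. Overnight Candida cultures added to a final 1.5 × 10^8 CFU/mL (0.5 McFarland). Incubated 24 h at 37 °C, then 10 µL of each tube plated on Mueller Hinton agar for 24 h at 37 °C. MFC taken as the lowest concentration that kills the strain. Run in duplicate.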
# [17] = tested on: Raoultella planticola; test: Antibacterial activity against Klebsiella planticola MTCC 530 after 24 hrs by well diffusion method; assay type: functional; conditions: MTCC 530, 24 h; how it was run: as §3
# [18] = tested on: Pseudomonas aeruginosa; test: Bactericidal activity against Pseudomonas aeruginosa MTCC 2453 after 24 hrs; assay type: functional; conditions: MTCC 2453, 24 h; how it was run: as §4
# [19] = tested on: Candida albicans; test: Fungicidal activity against Candida albicans MTCC 854 after 24 hrs; assay type: functional; conditions: MTCC 854, 24 h; how it was run: as §2
# [20] = Antifungal activity against Candida glabrata MTCC 3019 after 24 hrs by well diffusion method; assay type: functional; conditions: Nakaseomyces glabratus; how it was run: as §1
# [21] = tested on: Candida albicans; test: Fungicidal activity against Candida albicans MTCC 3018 after 24 hrs; assay type: functional; conditions: MTCC 3018, 24 h; how it was run: as §2
# [22] = tested on: Staphylococcus aureus; test: Antibiofilm activity against Staphylococcus aureus MLS16 MTCC 2940 incubated for 24 hrs under static condition by crystal violet staining-based assay; assay type: functional; how it was run: as §5
# [23] = tested on: Candida albicans; test: Antifungal activity against Candida albicans MTCC 227 after 24 hrs by well diffusion method; assay type: functional; conditions: MTCC 227, 24 h; how it was run: as §1
# [24] = tested on: Candida albicans; test: Fungicidal activity against Candida albicans MTCC 183 after 24 hrs; assay type: functional; conditions: MTCC 183, 24 h; how it was run: as §2
# [25] = tested on: Candida albicans; test: Antifungal activity against Candida albicans MTCC 1637 after 24 hrs by well diffusion method; assay type: functional; conditions: MTCC 1637, 24 h; how it was run: as §1
# [26] = tested on: Candida parapsilosis; test: Fungicidal activity against Candida parapsilosis MTCC 1744 after 24 hrs; assay type: functional; conditions: Lodderomyces parapsilosis, MTCC 1744, 24 h; how it was run: as §6
compound,measurement,setting,value
CCCCCCCCC[C@H](O)[C@H](N)CO,MIC,[1],31.2 µg/mL
same,MFC,[2],62.5 µg/mL
same,MIC,[3],15.6 µg/mL
same,MIC,[4],7.8 µg/mL
same,MIC,[5],7.8 µg/mL
same,MIC,[6],7.8 µg/mL
same,MBC,[7],31.2 µg/mL
same,MIC,[8],3.9 µg/mL
same,MFC,[9],31.2 µg/mL
same,MIC,[10],7.8 µg/mL
same,MIC,[11],15.6 µg/mL
same,MIC,[12],15.6 µg/mL
same,IC50,[13],34.1 µM
same,MIC,[14],15.6 µg/mL
same,IC50,[15],9.2 µg/mL
same,MFC,[16],15.6 µg/mL
same,MIC,[17],15.6 µg/mL
same,MBC,[18],15.6 µg/mL
same,MFC,[19],15.6 µg/mL
same,MIC,[20],15.6 µg/mL
same,MFC,[21],15.6 µg/mL
same,IC50,[22],2.1 µg/mL
same,MIC,[23],15.6 µg/mL
same,MFC,[24],15.6 µg/mL
same,MIC,[25],7.8 µg/mL
same,MFC,[26],62.5 µg/mL
